High-throughput results deposited in PubChem BioAssay by several laboratories.
Rows were chosen to be rich in hits. Some 3.9% of all compounds tested hit in one or more screens of this group.
UPR XBP1 act: activators of adaptive arm of unfolded protein response (XBP1). CHO-XBP1 luciferase reporter, IRE1-XBP1 UPR activation, luminescence; percent of tunicamycin response, DMSO as zero. activation, % at 20 µM. 330,000 tested, 0.33% active;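 active = versus positive control, 20 µM dose yields 30% or more activation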;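 note: 100% = tunicamycin at 10 µg/mL and 0% = DMSO only wells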
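Material: CHO cell line with stable XBP1 luciferase reporter; buffer or medium: F12 medium containing 10% fetal bovine serum; compound: single point, 20 µM final compound, 1% DMSO; incubation: 6 h treatment, 37 °C; measured by: glow luminescence from Steady-Glo reagent; evaluation: activation, % of tunicamycin; control set: tunicamycin high, DMSO low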
Jurkat NFkB inh: inhibitors of the PMA/ionomycin-induced NF-kB reporter in Jurkat cells; 330,000 tested, 0.53% active; inhibition, % at 4 µM; PMA/ionomycin-induced NF-kB luciferase reporter, luminescence; in the data active = inhibition above about 50%
697 NFkB inh: inhibitors of the PMA/ionomycin-induced NF-kB reporter in 697 B cells; 697 B-cell NF-kB luciferase reporter, 16 h; 330,000 tested, 0.33% active; AID 435022; inhibition, % at 4 µM; in the data active = inhibition above about 35%
Gli-Sufu antag: antagonists of Gli-Sufu signaling; Sufu-KO-LIGHT fibroblasts, Gli luciferase reporter luminescence; inhibition, % at 5 µM; 340,000 tested, 0.74% active; AID 588413;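 active = inhibition above about 55%, limit read from the data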;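 note: 0% = DMSO-treated cells and 100% = wells with medium but no cells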
UPR CHOP act: apoptotic UPR (CHOP) activation | CHO-CHOP luciferase reporter, luminescence; percent of tunicamycin response over DMSO baseline | activation, % at 10 µM | 330,000 tested, 0.34% active | AID 449763;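 active = at 10 µM dose, activation of 40% or more, normalized to positive control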;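 note: 100% = tunicamycin at 10 µg/mL and 0% = DMSO alone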
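Assay system: CHO-CHOP cells, stable luciferase reporter of PERK-eIF2a-CHOP signalling / Buffer or medium: F12 plus 10% serum / Compound dosing: one dose, 10 µM in 0.5% DMSO / Times: 6 h compound treatment, 37 °C / Technique: luciferase luminescence / Read-out: % reporter activation, DMSO baseline versus tunicamycin full activation / Benchmarks: tunicamycin and DMSO controls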
CHOP inh: CHOP inhibition in unfolded protein response; inhibition, % at 10 µM; 220,000 tested, 3.8% active; AID 2732; CHO-K1 CHOP-promoter luciferase, tunicamycin-induced, 15-18 h;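 active = compounds that reduced the stress-induced luciferase reporter signal by more than about 70% of percent inhibition, limit read from the data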;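 note: 0% = tunicamycin plus vehicle and 100% = wells without tunicamycin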
Active calls of the source: *; nt = no result shown.

SMILES	UPR XBP1 act	Jurkat NFkB inh	697 NFkB inh	Gli-Sufu antag	UPR CHOP act	CHOP inh
COc1ccc2nc(NC(=O)CSc3nc4ccccc4o3)sc2c1	1	-26	-67	3	0	72*
CCC(C)Oc1cccc(C(=O)Nc2ccccc2N2CCOCC2)c1 (centres undefined)	1	-4	-5	0	1	75*
O=C(NCC1COc2ccccc2O1)c1cccc(S(=O)(=O)NCc2ccccc2)c1 (centres undefined)	-3	4	-9	1	1	nt
CCCCN(CC)C(=O)c1cc2c(=O)[nH]c3ccc(C)cc3c2s1	0	-2	16	11	2	nt
O=C(COc1ccccc1-c1ccccc1)N/N=C/c1ccccn1	3	17	-8	-4	-1	77*
Cc1cccc(NC(=O)c2nc[nH]c2C(=O)N[C@@H](C)C(=O)OCc2ccccc2)c1	-5	-6	2	16	0	90*
CCOC(=O)c1cc(C(=O)OCC)c(=O)[nH]c1SCc1ccccc1	-3	-2	-6	-16	-1	nt
CC(C)Oc1cccc(C(=O)Nc2ccccc2N2CCOCC2)c1	0	-7	-18	-5	1	74*
COc1cccc(NC(=O)CN(C)C(=O)c2cc(S(=O)(=O)Nc3ccccc3OC)ccc2C)c1	nt	nt	nt	1	nt	nt
Cc1cccc(N/C(N)=N/c2nc(CSc3ccc(Cl)cc3)cc(=O)[nH]2)c1	38*	8	6	9	17	-3
O=C(NCC1OCCc2ccccc21)c1ccc(NC(=O)c2ccccc2Cl)cc1 (centres undefined)	-1	10	-17	-6	0	8
CCSc1nnc2ccc(-c3ccc(OC)c(OC)c3)nn12	7	6	28	12	2	nt
CCCCCCCC(=O)NNC(=O)c1c(O)c2ccccc2[nH]c1=O	1	12	10	-2	0	70*
Cc1noc(C(=O)Nc2cccc(Cl)c2)c1Cl	3	-35	-41	-14	3	nt
CCCN(CCC)S(=O)(=O)c1ccc(C(=O)OCCN2C(=O)c3cccc4c(N5CCOCC5)ccc(c34)C2=O)cc1	-2	1	-27	-2	1	40
CCCCCCNC(=O)c1c(O)c2ccccc2[nH]c1=O	1	-19	-16	-38	1	88*
O=C(N/N=C/c1nn(-c2ccccc2)cc1-c1ccc(Cl)cc1)c1ccncc1	7	-30	-50	nt	1	17
Cc1[nH]nc2c1C1(CCN(C(=O)OCc3ccccc3)CC1)C(C#N)=C(N)O2	-2	-17	-3	-1	-2	73*
CCN(C[C@H]1N[C@@](CC)(C(=O)OC)[C@H]2C(=O)N(C)C(=O)[C@@H]12)S(=O)(=O)c1ccc(OC(F)(F)F)cc1	-1	8	-9	1	1	nt
O=C(CCCc1ccccc1)NC12CC3CC(CC(C3)C1)C2	-2	-123	-149	-114	4	nt
COCCn1c(=O)[nH]c(=O)c2c1nc(-c1ccc(-c3ccc(Cl)cc3[N+](=O)[O-])o1)n2Cc1ccccc1	-1	4	21	13	22	41
Cc1ccc(CNc2ncnc3c2cnn3-c2ccccc2)cc1	1	-23	-9	-15	2	95*
Cc1cc(-c2nnc(CCC(=O)NCc3cc(F)cc(C(F)(F)F)c3)o2)no1	-2	-10	-7	8	0	nt
CCC1CCCCN1c1nc2c(C=O)c(C)nn2c2ccccc12 (centres undefined)	6	3	-6	-4	4	89*
Cc1ccc(C)c(N2CCN(C(=O)Cc3cn(C)c4ccccc34)CC2)c1	-2	11	-1	13	1	74*
SMILES	UPR XBP1 act	Jurkat NFkB inh	697 NFkB inh	Gli-Sufu antag	UPR CHOP act	CHOP inh
CCc1nc(N2CCC(C)CC2)c2oc3ccccc3c2n1	0	2	-2	9	2	70*
CCOC(=O)c1c(C)n(C)c2cc(Br)c(OC)cc12	0	8	14	-4	-2	26
CC1CC(C)CN(S(=O)(=O)c2ccc(C(=O)Nc3sccc3C(N)=O)cc2)C1 (centres undefined)	-1	14	-15	8	0	87*
CC(C)(Oc1ccc(Cl)cc1)C(=O)N1CCC(C(N)=O)CC1	0	-7	12	14	-1	-8
Cc1cc(S(=O)(=O)N2CCOCC2)ccc1OCC(=O)Nc1ccc(Br)cc1F	-3	-1	9	7	1	nt
Cc1cnc(NC(=O)c2ccc(-c3nc4ccccc4s3)o2)s1	1	-13	-21	-29	2	74*
Cc1cc([N+](=O)[O-])nn1CCCC(=O)Nc1cc(Oc2ccc(F)cc2)cc([N+](=O)[O-])c1	0	8	-2	2	-1	70*
COc1ccc(OCC(=O)N(Cc2sccc2C)C2CCS(=O)(=O)C2)cc1 (centres undefined)	-1	1	6	-15	2	nt
CCCCC(=O)NC(c1cccs1)c1cc(Cl)c2cccnc2c1O (centres undefined)	0	16	-22	22	-2	97*
O=C(COc1ccccc1-c1ccccc1)N/N=C/c1ccncc1	-4	-2	-2	-14	-2	35
COc1ccc(CNC(=O)CN(Cc2ccccc2)C(=O)CCC(=O)Nc2nccs2)cc1	-5	-3	-2	-13	0	nt
CCOc1ccc(C2Nc3ccc4ccccc4c3-c3c2c(=O)oc2ccccc32)cc1 (centres undefined)	8	27	13	2	5	81*
CC1CCC(C(C)C)C(OC(=O)C[n+]2cc(-c3ccc(Cl)cc3)n3c2CCCCC3)C1 (centres undefined)	8	24	-22	65*	1	48
CNC(=O)N(O)C1N(NC(=O)Nc2ccccc2)C(=S)SC1(C)C (centres undefined)	-1	23	8	-11	2	nt
c1ccc(Nc2cccc(Nc3ccccc3)c2)cc1	-1	-43	-52	-52	3	74*
Cc1cc(C(=O)Nc2c(C)nn(Cc3ccc(F)cc3)c2C)on1	-1	-1	4	1	-2	81*
O=C1c2ccc3c4c(ccc(c24)C(=O)N1c1cccc(O)c1)CC3	-4	14	12	-6	0	93*
N#CC1=C(N)Oc2cc(N)ccc2C1c1cccc(F)c1 (centres undefined)	-4	47	-38	2	-1	nt
O=C(N/N=C/c1cccc(C(F)(F)F)c1)C1CCN(c2ncc(C(F)(F)F)cc2Cl)CC1	21	10	-10	9	-3	83*
O=S(=O)(NC1CC1)c1ccc(S(=O)(=O)N2CCN3CCCC3C2)cc1 (centres undefined)	-2	4	4	3	-2	7
N#Cc1ccccc1OCC(=O)Nc1ccc(S(=O)(=O)N2CCOCC2)cc1	-1	8	8	8	1	nt
